Key:
[1] = system: PKC; experiment: PepTag non-radioactive PKC assay; format: biochemical; settings: read-out: IC50 value, PKC; mean ± standard deviation, triplicate
[2] = Distribution of compound in tissues and plasma after chronic oral administration; format: in vivo; settings: CD1 mice, oral gavage 5 mg/Kg daily for 75 days, n = 4
Summary of the method: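 CD1 mice: four treated, two untreated. Test compound was given by oral gavage at 5 mg/Kg once daily for 75 days. Brain, pancreas, liver, kidney, lung and plasma were then assayed for the compound by a previously reported procedure. Levels are in µM as mean ± standard deviation; ND = not detectable.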

[3] = system: liver transaminases, aspartate aminotransferase (AST) and alanine transaminase (ALT); experiment: Plasma liver transaminase; format: in vivo; settings: mice, 5 mg/kg daily by oral gavage for 75 days, vs control mice

Compound	IC50 [1]	Concentration of 3, Kidney [2]	Concentration of 3, Liver [2]	Concentration of 3, Pancreases [2]	Concentration of 3, Plasma [2]	ALT enzyme activity in plasma [3]	AST enzyme activity in plasma [3]
COc1cc(NCc2ccc(O)cc2)c2nccc(C)c2c1Oc1cccc(C(F)(F)F)c1 [Compound 3]	240 ± 21.2 µM	16.1 ± 2.1 µM	7.1 ± 0.6 µM	26.5 ± 6.6 µM	4.5 ± 0.3 µM	No significant difference	No significant difference
COc1cc(NCc2cccc3cccnc23)c2nccc(C)c2c1Oc1cccc(C(F)(F)F)c1 [Compound 7]	400 ± 13.7 µM	–	–	–	–	–	–

Source: publication PMC4110911 (Bioorganic & medicinal chemistry letters, 2014)
